Activity calls are given as the source filed them. The calls are words filed in the database; no cut-off is given here.
Tests used:
[1] = Selectivity index, ratio of IC50 for rat DNA polymerase beta to IC50 for calf thymus DNA polymerase alpha
[2] = target: Myosin light chain kinase, smooth muscle (Homo sapiens, UniProt Q15746); assay: Inhibition of MLCK
[3] = Inhibition of calf thymus DNA polymerase alpha by [3H]dTTP incorporation assay; set-up: species or system Bos taurus
Method in brief: (§1)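 Enzymes: pol α immunoaffinity-purified from calf thymus; pol β purified from a recombinant rat pol β expression plasmid. Template-primer was poly(dA)/oligo(dT)12–18 (A/T = 2/1) with [³H]-dTTP as substrate. Inhibitor–enzyme premix was added to standard reaction mixture and incubated for 60 min at 37 °C. Remaining activity was expressed relative to the no-inhibitor control (100%).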

Bos taurus = species: Bos taurus; assay: Inhibition of calf thymus DNA polymerase alpha assessed as complete inhibition of enzyme activity at 4 uM by [3H]dTTP incorporation assay
DNA polymerase beta = DNA polymerase beta (Rattus norvegicus, UniProt P06766); assay: Inhibition of rat DNA polymerase beta by [3H]dTTP incorporation assay; method in brief: as §1

Sequence of Myosin light chain kinase, smooth muscle (Q15746 whole entry): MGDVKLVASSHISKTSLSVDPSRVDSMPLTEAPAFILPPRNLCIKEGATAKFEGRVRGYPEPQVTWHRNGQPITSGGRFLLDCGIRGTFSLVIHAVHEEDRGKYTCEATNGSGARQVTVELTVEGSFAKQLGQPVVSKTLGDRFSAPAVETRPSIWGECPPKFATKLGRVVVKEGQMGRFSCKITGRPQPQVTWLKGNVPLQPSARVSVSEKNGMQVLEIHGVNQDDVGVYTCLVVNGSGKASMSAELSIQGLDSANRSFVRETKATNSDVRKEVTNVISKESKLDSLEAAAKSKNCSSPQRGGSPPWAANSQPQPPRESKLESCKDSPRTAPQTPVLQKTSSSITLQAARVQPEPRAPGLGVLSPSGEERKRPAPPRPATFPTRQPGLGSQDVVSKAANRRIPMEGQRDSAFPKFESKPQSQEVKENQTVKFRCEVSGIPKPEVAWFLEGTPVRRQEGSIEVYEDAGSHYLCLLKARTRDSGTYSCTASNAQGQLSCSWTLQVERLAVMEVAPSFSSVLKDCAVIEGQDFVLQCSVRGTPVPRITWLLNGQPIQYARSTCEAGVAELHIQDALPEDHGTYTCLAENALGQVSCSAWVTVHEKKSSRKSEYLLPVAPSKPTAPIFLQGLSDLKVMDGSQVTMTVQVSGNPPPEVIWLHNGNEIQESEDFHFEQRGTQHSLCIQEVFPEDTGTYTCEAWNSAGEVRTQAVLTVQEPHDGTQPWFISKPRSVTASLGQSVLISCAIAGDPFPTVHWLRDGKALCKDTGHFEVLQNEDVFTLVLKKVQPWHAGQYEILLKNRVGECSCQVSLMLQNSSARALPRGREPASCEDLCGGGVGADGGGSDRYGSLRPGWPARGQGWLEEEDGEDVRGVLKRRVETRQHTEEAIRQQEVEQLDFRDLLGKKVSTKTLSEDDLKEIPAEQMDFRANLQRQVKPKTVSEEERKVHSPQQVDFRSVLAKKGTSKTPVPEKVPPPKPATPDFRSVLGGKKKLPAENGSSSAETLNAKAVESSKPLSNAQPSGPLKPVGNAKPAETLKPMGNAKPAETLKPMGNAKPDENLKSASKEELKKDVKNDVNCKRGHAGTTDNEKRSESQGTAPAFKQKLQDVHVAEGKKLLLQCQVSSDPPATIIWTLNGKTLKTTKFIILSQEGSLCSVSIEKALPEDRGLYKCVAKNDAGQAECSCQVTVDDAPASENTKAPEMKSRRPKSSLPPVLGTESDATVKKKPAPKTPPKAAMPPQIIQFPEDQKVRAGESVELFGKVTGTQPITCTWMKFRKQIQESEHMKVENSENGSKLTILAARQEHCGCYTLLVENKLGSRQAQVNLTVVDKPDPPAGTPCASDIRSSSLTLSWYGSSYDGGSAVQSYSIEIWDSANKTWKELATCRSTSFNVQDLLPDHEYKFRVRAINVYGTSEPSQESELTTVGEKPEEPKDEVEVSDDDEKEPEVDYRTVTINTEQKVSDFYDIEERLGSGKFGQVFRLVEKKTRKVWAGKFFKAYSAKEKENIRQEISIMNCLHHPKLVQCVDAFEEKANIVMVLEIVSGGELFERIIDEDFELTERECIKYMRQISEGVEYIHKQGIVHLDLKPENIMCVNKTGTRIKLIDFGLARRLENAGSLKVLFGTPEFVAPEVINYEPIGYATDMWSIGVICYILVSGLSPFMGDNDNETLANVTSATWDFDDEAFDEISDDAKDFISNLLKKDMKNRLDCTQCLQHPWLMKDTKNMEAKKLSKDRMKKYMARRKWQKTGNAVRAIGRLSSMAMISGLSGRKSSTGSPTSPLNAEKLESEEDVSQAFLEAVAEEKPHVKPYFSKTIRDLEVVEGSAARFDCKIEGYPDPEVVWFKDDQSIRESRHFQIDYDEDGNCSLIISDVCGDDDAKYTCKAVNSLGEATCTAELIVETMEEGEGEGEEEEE

COc1cc(O)c2c(c1)C1=CC(=O)C(O)=CC1(C)OC2=O (stereo not given) [DEHYDROALTENUSIN]
Ratio IC50 [1]: 94.1
IC50 [2]: 0.69 µM
IC50 [3]: Dose-dependent effect
IC50 ([3]; read-out: IC50): 0.68 µM
Activity (Bos taurus): Active
IC50 (DNA polymerase beta): 64 µM

CCCCCCCCCCCCOc1cc(O)c2c(c1)C1=CC(=O)C(O)=CC1(C)OC2=O (stereo not given)
Ratio IC50 [1]: 183
IC50 [3]: Dose-dependent effect
IC50 ([3]; read-out: IC50): 0.06 µM
IC50 (DNA polymerase beta): 11 µM

CCCCCCOc1cc(O)c2c(c1)C1=CC(=O)C(O)=CC1(C)OC2=O (stereo not given)
Ratio IC50 [1]: 267
IC50 [3]: Dose-dependent effect
IC50 ([3]; read-out: IC50): 0.09 µM
IC50 (DNA polymerase beta): 24 µM

COc1cc(O)c2c(=O)oc3cc(OCc4ccccc4)c(OCc4ccccc4)cc3c2c1
IC50 ([3]; read-out: IC50): > 200 µM

CCCOc1cc(O)c2c(c1)C1=CC(=O)C(O)=CC1(C)OC2=O (stereo not given)
Ratio IC50 [1]: 194
IC50 [3]: Dose-dependent effect
IC50 ([3]; read-out: IC50): 0.18 µM
IC50 (DNA polymerase beta): 35 µM

CC12C=C(O)C(=O)C=C1c1cc(O)cc(O)c1C(=O)O2 (stereo not given) [DESMETHYLDEHYDROALTENUSIN]
Ratio IC50 [1]: 142
IC50 [3]: Dose-dependent effect
IC50 ([3]; read-out: IC50): 0.89 µM
IC50 (DNA polymerase beta): 126 µM

CC12C=CC(=O)C=C1c1cccc(O)c1C(=O)O2 (stereo not given)
IC50 ([3]; read-out: IC50): > 200 µM

CC12C=C(O)C(=O)C=C1c1cccc(O)c1C(=O)O2 (stereo not given)
Ratio IC50 [1]: 371
IC50 [3]: Dose-dependent effect
IC50 ([3]; read-out: IC50): 0.24 µM
IC50 (DNA polymerase beta): 89 µM

COc1cc(O)c2c(=O)oc3cc(O)c(O)cc3c2c1
IC50 ([3]; read-out: IC50): > 200 µM

COc1cc(O)c2c(c1)C1=CC(=O)C=CC1(C)OC2=O (stereo not given)
IC50 ([3]; read-out: IC50): > 200 µM

Reference: ChEMBL document CHEMBL1152619, “Synthesis and structure-activity relationships of dehydroaltenusin derivatives as selective DNA polymerase alpha inhibitors” (Bioorg Med Chem, 2009)
